Assay results taken from ChEMBL document CHEMBL1131235, “(R)-(+)-2-[[[3-(Morpholinomethyl)-2H-chromen-8-yl]oxy]methyl] morpholine methanesulfonate: a new selective rat 5-hydroxytryptamine1B receptor antagonist” (J Med Chem, 1998).

Legend:
[1] = target: 5-HT1B & 5-HT1D (Bos taurus); assay: Binding affinity against 5-hydroxytryptamine 1B receptor - 5-hydroxytryptamine 1D receptor using [3H]5-HT as the radioligand.
[2] = target: Sigma non-opioid intracellular receptor 1 (Rattus norvegicus, UniProt Q9R0C9); assay: Binding affinity against sigma receptor from rat whole brains using [3H]DTG as the radioligand.
Chain of Sigma non-opioid intracellular receptor 1 (Q9R0C9 whole entry): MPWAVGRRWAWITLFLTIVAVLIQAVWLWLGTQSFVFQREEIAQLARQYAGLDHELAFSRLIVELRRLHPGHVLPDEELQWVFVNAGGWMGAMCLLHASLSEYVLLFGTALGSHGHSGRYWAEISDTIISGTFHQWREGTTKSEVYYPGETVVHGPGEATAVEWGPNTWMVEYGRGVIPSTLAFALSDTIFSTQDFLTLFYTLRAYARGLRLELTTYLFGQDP
Procedure, shortened: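 Whole rat brain membranes labelled with [3H]DTG (N,N-di(o-tolyl)guanidine), following Ross.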

[3] = target: T1, Adrenergic receptor alpha-1 (Rattus norvegicus, UniProt P15823+P23944+P43140); assay: Binding affinity against Alpha-1 adrenergic receptor in rat cortex using [3H]prazosin as the radioligand.; format: tissue-based, Brain
T1 sequence (P15823 whole entry): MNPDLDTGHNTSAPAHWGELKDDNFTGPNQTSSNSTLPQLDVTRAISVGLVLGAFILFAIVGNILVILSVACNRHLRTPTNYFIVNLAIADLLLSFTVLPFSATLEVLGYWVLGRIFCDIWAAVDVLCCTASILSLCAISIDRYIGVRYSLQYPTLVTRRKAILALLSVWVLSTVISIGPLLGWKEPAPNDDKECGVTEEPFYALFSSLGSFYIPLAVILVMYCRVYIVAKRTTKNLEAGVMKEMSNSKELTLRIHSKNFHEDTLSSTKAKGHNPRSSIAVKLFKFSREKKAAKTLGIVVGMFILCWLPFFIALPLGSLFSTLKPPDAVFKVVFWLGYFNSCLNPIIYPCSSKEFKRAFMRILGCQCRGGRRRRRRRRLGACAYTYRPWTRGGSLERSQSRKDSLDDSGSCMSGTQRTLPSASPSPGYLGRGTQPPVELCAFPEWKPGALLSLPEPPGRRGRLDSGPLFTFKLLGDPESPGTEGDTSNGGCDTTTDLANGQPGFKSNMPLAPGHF
T1 sequence (P23944 whole entry): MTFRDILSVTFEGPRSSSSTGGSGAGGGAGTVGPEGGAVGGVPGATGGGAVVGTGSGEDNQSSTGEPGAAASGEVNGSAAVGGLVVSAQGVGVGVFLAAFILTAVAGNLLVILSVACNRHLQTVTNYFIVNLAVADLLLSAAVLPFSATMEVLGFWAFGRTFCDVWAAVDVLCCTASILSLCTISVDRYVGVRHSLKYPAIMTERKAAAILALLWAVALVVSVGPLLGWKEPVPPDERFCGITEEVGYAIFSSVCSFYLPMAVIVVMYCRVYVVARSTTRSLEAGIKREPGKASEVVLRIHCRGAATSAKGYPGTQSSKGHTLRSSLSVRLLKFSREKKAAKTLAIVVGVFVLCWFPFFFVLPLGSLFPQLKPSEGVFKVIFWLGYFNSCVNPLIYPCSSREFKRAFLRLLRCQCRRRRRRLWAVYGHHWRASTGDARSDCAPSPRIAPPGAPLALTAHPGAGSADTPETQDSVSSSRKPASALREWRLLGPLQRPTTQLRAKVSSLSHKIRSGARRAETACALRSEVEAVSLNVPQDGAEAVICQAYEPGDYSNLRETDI
T1 sequence (P43140 whole entry): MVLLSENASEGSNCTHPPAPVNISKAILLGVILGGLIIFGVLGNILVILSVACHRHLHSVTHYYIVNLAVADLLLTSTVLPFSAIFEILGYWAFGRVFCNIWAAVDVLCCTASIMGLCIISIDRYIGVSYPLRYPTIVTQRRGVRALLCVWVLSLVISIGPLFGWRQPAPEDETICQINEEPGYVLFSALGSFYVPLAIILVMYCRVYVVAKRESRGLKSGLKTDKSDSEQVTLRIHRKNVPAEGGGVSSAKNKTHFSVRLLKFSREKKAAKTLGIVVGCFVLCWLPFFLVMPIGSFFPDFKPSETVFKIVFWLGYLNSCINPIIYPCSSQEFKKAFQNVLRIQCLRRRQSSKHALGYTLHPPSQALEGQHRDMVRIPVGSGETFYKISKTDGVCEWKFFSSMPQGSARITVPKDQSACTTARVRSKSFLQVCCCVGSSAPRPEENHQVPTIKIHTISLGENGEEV
Procedure, shortened: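 Binding by the Jackson et al. method. 5-HT1A used [3H]OH-DPAT on rat hippocampus. α1 used [3H]prazosin, α2 [3H]RX821002 and β [3H]dihydroalprenolol, all on rat cortex. D1 used [3H]SCH-23390 on rat striatum. D2 used [3H]raclopride on LtkhD2A cell membranes.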

[4] = Effect on 5-HIAA/5-HT turnover in Frontal cortex of rat brain, expressed as percent of control; format: functional
Procedure, shortened: (§1)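 Rats received compound 20 mg/kg sc or saline 30 min before NSD 1015 (3-hydroxybenzylhydrazine dihydrochloride), 100 mg/kg sc. They were killed 30 min later. Hypothalamus, hippocampus, frontal cortex and striatum were dissected, frozen on dry ice and stored at -70 °C. 5-HTP, 5-HT and 5-HIAA were measured by HPLC and expressed as % of saline control.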

[5] = Potentiation of K+ stimulated release of [3H]-5-HT from brain slices at a concentration of 10 nM. (activity expressed as ratio of S2 (second stimulation)/S1(first stimulation)); format: functional, Rattus norvegicus
Procedure, shortened: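 Rat occipital cortex slices (0.3 × 0.3 mm) preloaded with [3H]-5-HT, superfused at 0.4 mL/min with oxygenated Krebs-Henseleit pH 7.4 containing 2.5 μM citalopram. Two 4-min 25 mM KCl pulses at 62 and 98 min, compound present for 72 min spanning S2. Fractional release counted by liquid scintillation. S2/S1 ratio reported, also as % of control; n=3–8.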

[6] = target: Muscarinic acetylcholine receptor M3 (Rattus norvegicus, UniProt P08483); assay: Binding affinity against Muscarinic acetylcholine receptor using [3H]QNB as the radioligand.
Chain of Muscarinic acetylcholine receptor M3 (P08483 whole entry): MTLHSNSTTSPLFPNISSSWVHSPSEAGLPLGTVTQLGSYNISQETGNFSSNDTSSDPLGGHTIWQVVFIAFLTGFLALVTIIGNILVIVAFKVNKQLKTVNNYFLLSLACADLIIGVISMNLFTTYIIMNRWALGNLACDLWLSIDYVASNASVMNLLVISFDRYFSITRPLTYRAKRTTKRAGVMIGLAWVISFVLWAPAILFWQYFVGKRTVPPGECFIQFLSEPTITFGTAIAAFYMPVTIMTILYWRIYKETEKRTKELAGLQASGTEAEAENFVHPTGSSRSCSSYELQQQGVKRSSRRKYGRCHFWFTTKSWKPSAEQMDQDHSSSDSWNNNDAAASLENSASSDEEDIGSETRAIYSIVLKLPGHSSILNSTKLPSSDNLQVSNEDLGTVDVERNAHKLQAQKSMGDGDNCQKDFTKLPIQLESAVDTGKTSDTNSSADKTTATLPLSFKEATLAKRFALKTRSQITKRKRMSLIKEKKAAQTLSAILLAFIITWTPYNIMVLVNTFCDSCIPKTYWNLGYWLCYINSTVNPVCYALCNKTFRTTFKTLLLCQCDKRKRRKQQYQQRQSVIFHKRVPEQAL

Rattus norvegicus [7] = organism: Rattus norvegicus; assay: Effect on 5-HIAA/5-HT turnover in Striatum of rat brain, expressed as percent of control; format: functional
Procedure, shortened: as §1

[8] = Potentiation of K+ stimulated release of [3H]5-HT from brain slices at a concentration of 0 nM. (activity expressed as ratio of S2 (second stimulation)/S1(first stimulation)); format: functional, Rattus norvegicus
Rattus norvegicus [9] = assay: Effect on the wet dog shake response(WDS) in rats after 9 determinations at a dose of 3mg/kg, sc pretreated with 200 mg/kg ip of pCPA.; format: functional; conditions: route subcutaneous
Procedure, shortened: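 Rats were pretreated with pCPA 200 mg/kg ip or saline at 72 and 48 h before compound, 3 mg/kg sc. Wet dog shakes (whole-body and head shakes) were counted from 5 to 65 min after injection. Groups of 8-10 rats were compared with saline-treated rats (n = 30), Dunnett's t-test after ANOVA.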

Rattus norvegicus [10] = organism: Rattus norvegicus; assay: Effect on 5-HTP turnover in hypothalamus of rat brain, expressed as percent of control; format: functional
Procedure, shortened: as §1

Row | Ki [1] | Ki [2] | Ki [3] | Ki [6] | Structure (SMILES) | Activity [4] | Potentiation [5] | Activity (Rattus norvegicus [7]) | Potentiation [8] | No. of WDS/60 min (Rattus norvegicus [9]) | Activity (Rattus norvegicus [10])
1 | > 10 µM | > 10 µM | > 10 µM |  | C1=C(CN2CCOCC2)COc2c1cccc2OC[C@@H]1CNCCO1.Cl |  |  |  |  |  | 
2 | 0.63 µM | > 10 µM | > 10 µM | > 1 µM | C1=C(CN2CCOCC2)COc2c1cccc2OC[C@H]1CNCCO1.CS(=O)(=O)O | 161% | 1.11 | 145% | 0.99 | 9.2 | 140%
